Assays:
[1] = test system: Japanese patients with solid tumors; assay: Phase I safety: drug-related adverse events, DLT, MTD, recommended dose; type: in vivo, human; settings: for Recommended dosage: after-meal conditions
Outline: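 Dose escalation used three-patient cohorts, alternating b.i.d. and t.i.d., starting at 200 mg/m2 b.i.d. Oral dosing was by body surface area for 28 days continuously. b.i.d. doses were taken within 1 h after meals, about 12 h apart; t.i.d. doses about 6 or 12 h apart. Patients were assessed at least weekly and graded by NCI-CTC v2.0. DLT: grade ≥3 non-haematological or grade ≥4 haematological drug-related event. MTD: DLT in 2/3 or 3/6 patients.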

plasma VEGF = assay: Angiogenesis-related factor: plasma VEGF; type: in vivo, human
Outline: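 Plasma and urine were collected from patients before treatment and after day 8 and day 28 of oral test compound dosing, and analysed at a central commercial laboratory. ELISA kits were used for human VEGF (plasma and urine), ELAM-1, VCAM-1 and soluble t-PA. Soluble PAI-1 was measured by latex photometric immunoassay. Values are reported as median (range) per time point.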

[2] = test system: liver cytochrome P450, CYP1A1/2; settings: non-clinical studies; cited from earlier work
[3] = b.i.d. 200 mg/m^2 × 2, n = 3, G1
[4] = b.i.d. 200 mg/m^2 × 2, n = 3, G2
[5] = b.i.d. 400 mg/m^2 × 2, n = 6, G1
[6] = b.i.d. 400 mg/m^2 × 2, n = 6, G2
[7] = b.i.d. 400 mg/m^2 × 2, n = 6, G3
[8] = b.i.d. 500 mg/m^2 × 2, n = 3, G1
[9] = b.i.d. 500 mg/m^2 × 2, n = 3, G2
[10] = t.i.d. 200 mg/m^2 × 3, n = 6, G1
[11] = t.i.d. 200 mg/m^2 × 3, n = 6, G2
[12] = t.i.d. 400 mg/m^2 × 3, n = 6, G1
[13] = t.i.d. 400 mg/m^2 × 3, n = 6, G2
[14] = t.i.d. 400 mg/m^2 × 3, n = 6, G4

Cc1[nH]c(/C=C2\C(=O)Nc3ccccc32)c(C)c1CCC(=O)O [TSU-68, (Z)-5-[(1,2-dihydro-2-oxo-3H-indol-3-ylidene)methyl]-2,4-dimethyl-1H-pyrrole-3-propanoic acid]
Patients experiencing DLTs ([1]; 400 mg/m^2 b.i.d. dose level, three plus three patients, grade 3 dyspnea, hypoxemia, pleural effusion and anorexia, and unacceptable grade 2 anorexia): 2 patients | Dose-limiting toxicity (DLT) ([1]; 500 mg/m^2 b.i.d. dose level): not found | Toxicity ≥ G3-4 ([1]; Pt 4, SCLC, b.i.d. 400 mg/m^2 (1,200 mg/day)): G3 (DLT) | Toxicity ≥ G3-4 ([1]; Pt 5, NSCLC, b.i.d. 400 mg/m^2 (1,200 mg/day)): – (DLT) | Toxicity ≥ G3-4 ([1]; Pt 19, NSCLC, t.i.d. 400 mg/m^2 (2,400 mg/day)): G4 (DLT) | Abdominal pain upper, Total no. (%) ([1]; all dose levels, n = 24): 5 (20.8) no. (%) | Abdominal pain, Total no. (%) ([1]; all dose levels, n = 24): 11 (45.8) no. (%) | Alkaline phosphatase increased, Total no. (%) ([1]; all dose levels, n = 24): 13 (54.2) no. (%) | Anorexia, Total no. (%) ([1]; all dose levels, n = 24): 12 (50.0) no. (%) | Back pain, Total no. (%) ([1]; all dose levels, n = 24): 5 (20.8) no. (%) | Blood albumin decreased, Total no. (%) ([1]; all dose levels, n = 24): 20 (83.3) no. (%) | Diarrhea, Total no. (%) ([1]; all dose levels, n = 24): 17 (70.8) no. (%) | Discoloration urine/stool, Total no. (%) ([1]; all dose levels, n = 24): 24 (100) no. (%) | Dyspnea, Total no. (%) ([1]; all dose levels, n = 24): 1 (4.2) no. (%) | Face edema, Total no. (%) ([1]; all dose levels, n = 24): 6 (25.0) no. (%) | Headache, Total no. (%) ([1]; all dose levels, n = 24): 7 (29.2) no. (%) | Hypoxia, Total no. (%) ([1]; all dose levels, n = 24): 1 (4.2) no. (%) | Malaise, Total no. (%) ([1]; all dose levels, n = 24): 18 (75.0) no. (%) | Nauseous, Total no. (%) ([1]; all dose levels, n = 24): 9 (37.5) no. (%) | Pericardial effusion, Total no. (%) ([1]; all dose levels, n = 24): 1 (4.2) no. (%) | Pleural effusion, Total no. (%) ([1]; all dose levels, n = 24): 5 (20.8) no. (%) | Vomiting, Total no. (%) ([1]; all dose levels, n = 24): 8 (33.3) no. (%) | γ-glutamyltransferase increased, Total no. (%) ([1]; all dose levels, n = 24): 6 (25.0) no. (%) | No. maximum grade (patients, drug-related adverse events) [1, 3]: 0 | Number of patients with drug-related Alkaline phosphatase increased [1, 3]: 1 | Number of patients with drug-related Anorexia [1, 3]: 2 | Number of patients with drug-related Blood albumin decreased [1, 3]: 1 | Number of patients with drug-related Diarrhea [1, 3]: 1 | Number of patients with drug-related Discoloration urine/stool [1, 3]: 3 | Number of patients with drug-related Malaise [1, 3]: 1 | Number of patients with drug-related Serum total protein decreased [1, 3]: 1 | No. maximum grade (patients, drug-related adverse events) [1, 4]: 3 | Number of patients with drug-related Abdominal pain [1, 4]: 2 | Number of patients with drug-related Blood albumin decreased [1, 4]: 1 | Number of patients with drug-related Diarrhea [1, 4]: 1 | Number of patients with drug-related Malaise [1, 4]: 1 | Number of patients with drug-related Nauseous [1, 4]: 1 | Number of patients with drug-related Vomiting [1, 4]: 1 | No. maximum grade (patients, drug-related adverse events) ([1]; b.i.d. 200 mg/m^2 × 2, n = 3, G3): 0 | No. maximum grade (patients, drug-related adverse events) ([1]; b.i.d. 200 mg/m^2 × 2, n = 3, G4): 0 | No. maximum grade (patients, drug-related adverse events) [1, 5]: 0 | Number of patients with drug-related Abdominal pain [1, 5]: 1 | Number of patients with drug-related Abdominal pain upper [1, 5]: 1 | Number of patients with drug-related Alkaline phosphatase increased [1, 5]: 6 | Number of patients with drug-related Anorexia [1, 5]: 2 | Number of patients with drug-related Back pain [1, 5]: 1 | Number of patients with drug-related Blood albumin decreased [1, 5]: 2 | Number of patients with drug-related Diarrhea [1, 5]: 5 | Number of patients with drug-related Discoloration urine/stool [1, 5]: 6 | Number of patients with drug-related Headache [1, 5]: 1 | Number of patients with drug-related Malaise [1, 5]: 4 | Number of patients with drug-related Nauseous [1, 5]: 2 | Number of patients with drug-related Pleural effusion [1, 5]: 1 | Number of patients with drug-related Vomiting [1, 5]: 2 | Number of patients with drug-related γ-glutamyltransferase increased [1, 5]: 1 | No. maximum grade (patients, drug-related adverse events) [1, 6]: 5 | Number of patients with drug-related Abdominal pain [1, 6]: 2 | Number of patients with drug-related Anorexia [1, 6]: 1 | Number of patients with drug-related Back pain [1, 6]: 1 | Number of patients with drug-related Blood albumin decreased [1, 6]: 2 | Number of patients with drug-related Headache [1, 6]: 2 | Number of patients with drug-related Nauseous [1, 6]: 1 | Number of patients with drug-related Serum total protein decreased [1, 6]: 1 | Number of patients with drug-related γ-glutamyltransferase increased [1, 6]: 2 | No. maximum grade (patients, drug-related adverse events) [1, 7]: 1 | Number of patients with drug-related Anorexia [1, 7]: 1 | Number of patients with drug-related Dyspnea [1, 7]: 1 | Number of patients with drug-related Hypoxia [1, 7]: 1 | Number of patients with drug-related Pleural effusion [1, 7]: 1 | No. maximum grade (patients, drug-related adverse events) ([1]; b.i.d. 400 mg/m^2 × 2, n = 6, G4): 0 | No. maximum grade (patients, drug-related adverse events) [1, 8]: 0 | Number of patients with drug-related Abdominal pain upper [1, 8]: 1 | Number of patients with drug-related Alkaline phosphatase increased [1, 8]: 1 | Number of patients with drug-related Anorexia [1, 8]: 2 | Number of patients with drug-related Blood albumin decreased [1, 8]: 1 | Number of patients with drug-related Diarrhea [1, 8]: 1 | Number of patients with drug-related Discoloration urine/stool [1, 8]: 3 | Number of patients with drug-related Face edema [1, 8]: 1 | Number of patients with drug-related Headache [1, 8]: 1 | Number of patients with drug-related Malaise [1, 8]: 3 | Number of patients with drug-related Nauseous [1, 8]: 3 | Number of patients with drug-related Pleural effusion [1, 8]: 1 | Number of patients with drug-related Serum total protein decreased [1, 8]: 1 | Number of patients with drug-related Vomiting [1, 8]: 2 | No. maximum grade (patients, drug-related adverse events) [1, 9]: 3 | Number of patients with drug-related Abdominal pain upper [1, 9]: 1 | Number of patients with drug-related Blood albumin decreased [1, 9]: 2 | Number of patients with drug-related Headache [1, 9]: 1 | Number of patients with drug-related Serum total protein decreased [1, 9]: 1 | No. maximum grade (patients, drug-related adverse events) ([1]; b.i.d. 500 mg/m^2 × 2, n = 3, G3): 0 | No. maximum grade (patients, drug-related adverse events) ([1]; b.i.d. 500 mg/m^2 × 2, n = 3, G4): 0 | Recommended dose suggested by the Independent Data Monitoring Committee ([1]; b.i.d. after meals): 400 mg/body | Recommended dosage ([1]; b.i.d.): ≤ 400 mg/m^2 | No. maximum grade (patients, drug-related adverse events) [1, 10]: 1 | Number of patients with drug-related Abdominal pain [1, 10]: 1 | Number of patients with drug-related Alkaline phosphatase increased [1, 10]: 2 | Number of patients with drug-related Anorexia [1, 10]: 2 | Number of patients with drug-related Blood albumin decreased [1, 10]: 5 | Number of patients with drug-related Diarrhea [1, 10]: 4 | Number of patients with drug-related Discoloration urine/stool [1, 10]: 6 | Number of patients with drug-related Face edema [1, 10]: 2 | Number of patients with drug-related Malaise [1, 10]: 6 | Number of patients with drug-related Nauseous [1, 10]: 1 | Number of patients with drug-related Pleural effusion [1, 10]: 1 | Number of patients with drug-related Serum total protein decreased [1, 10]: 1 | Number of patients with drug-related Vomiting [1, 10]: 3 | Number of patients with drug-related γ-glutamyltransferase increased [1, 10]: 1 | No. maximum grade (patients, drug-related adverse events) [1, 11]: 5 | Number of patients with drug-related Abdominal pain [1, 11]: 2 | Number of patients with drug-related Abdominal pain upper [1, 11]: 2 | Number of patients with drug-related Back pain [1, 11]: 1 | Number of patients with drug-related Blood albumin decreased [1, 11]: 1 | Number of patients with drug-related Diarrhea [1, 11]: 1 | No. maximum grade (patients, drug-related adverse events) ([1]; t.i.d. 200 mg/m^2 × 3, n = 6, G3): 0 | No. maximum grade (patients, drug-related adverse events) ([1]; t.i.d. 200 mg/m^2 × 3, n = 6, G4): 0 | No. maximum grade (patients, drug-related adverse events) [1, 12]: 0 | Number of patients with drug-related Abdominal pain [1, 12]: 1 | Number of patients with drug-related Alkaline phosphatase increased [1, 12]: 2 | Number of patients with drug-related Anorexia [1, 12]: 1 | Number of patients with drug-related Blood albumin decreased [1, 12]: 3 | Number of patients with drug-related Diarrhea [1, 12]: 3 | Number of patients with drug-related Discoloration urine/stool [1, 12]: 6 | Number of patients with drug-related Face edema [1, 12]: 3 | Number of patients with drug-related Headache [1, 12]: 2 | Number of patients with drug-related Malaise [1, 12]: 3 | Number of patients with drug-related Nauseous [1, 12]: 1 | Number of patients with drug-related Pleural effusion [1, 12]: 1 | Number of patients with drug-related Serum total protein decreased [1, 12]: 1 | Number of patients with drug-related γ-glutamyltransferase increased [1, 12]: 2 | No. maximum grade (patients, drug-related adverse events) [1, 13]: 5 | Number of patients with drug-related Abdominal pain [1, 13]: 2 | Number of patients with drug-related Alkaline phosphatase increased [1, 13]: 1 | Number of patients with drug-related Anorexia [1, 13]: 1 | Number of patients with drug-related Back pain [1, 13]: 2 | Number of patients with drug-related Blood albumin decreased [1, 13]: 2 | Number of patients with drug-related Diarrhea [1, 13]: 1 | No. maximum grade (patients, drug-related adverse events) ([1]; t.i.d. 400 mg/m^2 × 3, n = 6, G3): 0 | No. maximum grade (patients, drug-related adverse events) [1, 14]: 1 | Number of patients with drug-related Pericardial effusion [1, 14]: 1 | MTD (maximum tolerated dose) ([1]; t.i.d. after meals, up to 400 mg/m^2): not reached | Recommended dosage ([1]; t.i.d.): ≤ 400 mg/m^2 | Change of plasma VEGF at day 28 compared to baseline (plasma VEGF; PD patients (13 pts.), Wilcoxon signed rank-sum test): significantly increasing | Plasma VEGF, median (plasma VEGF; day 8, 23 patients): 55 pg/mL | Plasma VEGF, range (plasma VEGF; day 8, 23 patients): <31 to 278 pg/mL | Plasma VEGF, median (plasma VEGF; day 28, 22 patients): 63 pg/mL | Plasma VEGF, range (plasma VEGF; day 28, 22 patients): <31 to 270 pg/mL | Effect on liver cytochrome P450, CYP1A1/2 involved in its own metabolism [2]: induction
